Screening results as filed in PubChem BioAssay.
MBD2 DNA inh: inhibitors of MBD2 binding to methylated DNA, primary screen, biochemical, TR-FRET, DNA-binding domain, human; MBD2 binding to methylated oligonucleotide; Methyl-CpG-binding domain protein 2 (Homo sapiens), Q9UBB5; inhibition, % at 4.4 µM; actives 0.31% (n = 370,000); in the data active means inhibition above about 13%
CSN inh: inhibitors of CSN-mediated cullin deneddylation, primary screen, biochemical, fluorescence polarization, uHTS | AID 651999, 2013 | inhibition, % at 12.5 µM | Purified CSN, SCF-Nedd8-OG deneddylation | COP9 signalosome complex subunit 5 (Homo sapiens), Q92905 | actives 0.38% (n = 360,000);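 active means pattern-corrected inhibition above about 35%, with an unprinted fluorescence ratio check between 0.5 and 1.5, limit read from the data, passing the limit was not always enough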
Target sequence (Q92905 whole entry, looked up, one chain of several): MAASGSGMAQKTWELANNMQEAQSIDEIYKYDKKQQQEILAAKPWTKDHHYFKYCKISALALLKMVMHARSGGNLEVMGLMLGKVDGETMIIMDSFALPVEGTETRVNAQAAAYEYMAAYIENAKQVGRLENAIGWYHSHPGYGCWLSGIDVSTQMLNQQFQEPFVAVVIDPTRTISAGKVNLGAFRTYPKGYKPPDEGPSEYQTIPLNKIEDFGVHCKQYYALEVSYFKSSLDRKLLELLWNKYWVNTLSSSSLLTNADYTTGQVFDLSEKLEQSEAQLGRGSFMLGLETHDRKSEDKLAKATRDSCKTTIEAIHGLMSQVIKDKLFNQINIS
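assay system = purified human Csn5 enzyme expressed in HEK293T cells | amount = 0.24 nM enzyme | buffer or medium = Tris/NaCl/DTT buffer, pH 7.5 | reagent = 10 nM SCFSkp2-Nedd8OG | compound = one concentration, 12.5 µM, 0.25% DMSO | times = 90 min reaction at room temperature | signal = FP | read-out basis = % inhibition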
UHRF1 binding: UHRF1 methylated DNA binding inhibitors, primary screen, counter-screen for MBD2 inhibitor project, biochemical, TR-FRET, human UHRF1, single concentration. E3 ubiquitin-protein ligase UHRF1 (Homo sapiens), Q96T88. inhibition, % at 4.4 µM. actives 0.75% (n = 370,000). UHRF1 binding to methylated oligo; in the data active means inhibition above about 21%;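 further: UHRF1 SRA domain binding a hemimethylated CpG hairpin DNA probe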
rCAG binder: binders of r(CAG) RNA repeats, primary screen, biochemical, fluorescence. r(CAG) RNA repeat, TO-PRO-1 dye displacement fluorescence. inhibition, % at 3 µM. actives 1.3% (n = 370,000). AID 651821, 2012;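 active means inhibition above the plate cutoff, the mean of all test compounds on that plate plus 3 SD, cut at about 35% in these data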;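 further: higher means more dye released from RNA so lower well fluorescence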
ATG4B inh: ATG4B protease inhibitors, primary screen, biochemical, fluorescence, uHTS; AID 504462, 2011; Cysteine protease ATG4B (Homo sapiens), Q9Y4P1; ATG4B cleavage of LC3-PLA2, NBD-HPC fluorescence, 1 h; inhibition, % at 8.33 µM; actives 0.51% (n = 340,000); in the data active means inhibition above about 40%
Target sequence (Q9Y4P1 whole entry, looked up): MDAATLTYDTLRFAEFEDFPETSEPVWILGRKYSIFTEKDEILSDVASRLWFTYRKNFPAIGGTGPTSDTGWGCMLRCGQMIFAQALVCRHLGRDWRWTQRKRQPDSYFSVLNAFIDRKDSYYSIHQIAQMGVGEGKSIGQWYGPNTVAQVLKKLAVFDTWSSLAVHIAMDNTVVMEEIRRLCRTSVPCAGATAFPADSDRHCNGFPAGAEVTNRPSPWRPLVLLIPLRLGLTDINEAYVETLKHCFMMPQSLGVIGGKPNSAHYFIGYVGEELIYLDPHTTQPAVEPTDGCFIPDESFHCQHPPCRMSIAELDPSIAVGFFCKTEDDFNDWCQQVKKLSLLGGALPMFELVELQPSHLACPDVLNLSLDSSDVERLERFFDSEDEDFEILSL
LEDGF integ inh: blockers of LEDGF/p75-dependent integrase strand transfer – biochemical, TR-FRET, high throughput, primary screen; HIV-1 integrase (with human LEDGF/p75); TR-FRET IN-LEDGF/p75 DNA integration, Eu/Cy5; inhibition, % at 3.7 µM; actives 0.64% (n = 370,000);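 active means inhibition above the screen-wide mean plus 3 SD, cut at about 13% in these data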;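 further: signal is the Cy5 over europium emission ratio at 671 and 618 nm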
CSN deneddyl val: Csn5 deneddylation inhibitors, confirmation, biochemical, fluorescence polarization, single concentration, SCF-Nedd8OG substrate. shares compounds with CSN inh. Csn5 deneddylation of SCF-Nedd8OG, 90 min. inhibition, % at 16.6 µM. actives 62% (n = 540). AID 720654, 2013; in the data active means inhibition above about 50%
MMP2 cntr CSN: MMP-2 protease inhibition counter-screen, confirmation, counter-screen for CSN deneddylation inhibitor project, biochemical, fluorescence, single concentration. inhibition, % at 16.6 µM. AID 720655, 2013. shares compounds with CSN inh. recombinant MMP-2, FRET substrate fluorescence, 60 min. actives 33% (n = 540);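 active means corrected plate-normalized z-score of 5 or more, or -5 or less, or inhibition of 15% or more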
Thrombin counter: thrombin (bovine) inhibition, counter-screen for CSN hits; inhibition, % at 16.6 µM; shares compounds with CSN inh; actives 49% (n = 540); AID 720656; bovine thrombin cleavage of Ub4-pepOG, fluorescence polarization;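 active means inhibition at or above a set limit, with a fluorescence interference ratio between 0.5 and a set maximum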
Each line names hits and unclear results; the compound was inactive in the other large screens (follow-up assays come after a bar, where shown). Shown are actives, neighbours in structure and some others; about 3.1% of the full set was active somewhere.

COc1cc(/C=C2/SC(=S)N(CC3CCCO3)C2=O)ccc1O (stereo unspecified)	CSN inh 57.5 | CSN deneddyl val 65.3 | MMP2 cntr CSN inactive | Thrombin counter 74.5
Cc1cc(C(=O)O)ccc1-c1ccc(/C=C2\NC(=O)N(Cc3ccc(F)cc3)C2=O)o1	CSN inh 36 | MMP2 cntr CSN 17 | Thrombin counter 16
Cc1c(CCC(=O)O)c(=O)oc2c(C)c3occ(-c4ccc(Br)cc4)c3cc12	CSN inh 39 | CSN deneddyl val inactive | MMP2 cntr CSN 30 | Thrombin counter inactive
N#Cc1ccc(S(=O)(=O)N2CCCc3nc(-c4ccc(Br)cc4)ccc32)cc1	none (no result: CSN inh, ATG4B inh)
O=C(O)c1ccc(/C=C2\SC(=S)N(Nc3ccccc3)C2=O)cc1	none
COc1cc(/C=C2\SC(=S)N(NC(=O)c3ccc(O)cc3)C2=O)ccc1O	CSN inh 50.1 | CSN deneddyl val 52.8 | MMP2 cntr CSN inactive | Thrombin counter 65.1
Cc1ccc(OCC(=O)N2CCc3ccccc3C2)c(C)c1	none
Cc1ccc(-c2nn3c(C)nnc3s2)cc1NC(=O)c1ccc(-c2ccc(Cl)cc2Cl)o1	CSN inh 124 | CSN deneddyl val 112 | MMP2 cntr CSN inactive | Thrombin counter inactive
COc1ccc2nc(N3C(=O)/C(=C/c4ccccc4)NC3=S)sc2c1	CSN inh 94.7 | CSN deneddyl val 91.7 | MMP2 cntr CSN inactive | Thrombin counter 73.6
CCCCc1cccc2[nH]cc(C)c12	none (no result: CSN inh, ATG4B inh)
COC(=O)[C@H](C)NC(=O)[C@H](CC(C)C)NC(=O)OC(C)(C)C	none (no result: CSN inh, ATG4B inh)
Cc1ccc2nc(/C(C#N)=C\c3ccc([N+](=O)[O-])o3)[nH]c2c1	CSN inh 52 | CSN deneddyl val inactive | MMP2 cntr CSN 18 | Thrombin counter 44
CCOc1ccc(-n2c(SCC(=O)Nc3ccccc3-c3ccccc3)nnc2-c2ccncc2)cc1	none (no result: CSN inh, ATG4B inh)
N#C/C(=C/c1ccc(N2CCCCCC2)o1)c1ccc(Cl)cc1	CSN inh 78 (no result: MBD2 DNA inh, UHRF1 binding, rCAG binder, LEDGF integ inh) | CSN deneddyl val 188 | MMP2 cntr CSN -34 | Thrombin counter 58
Cc1ccc2nc(/C(C#N)=C/c3ccc(-c4ccccc4C(=O)O)o3)[nH]c2c1	CSN inh 76 | CSN deneddyl val 63 | MMP2 cntr CSN -32 | Thrombin counter inactive
O=C(c1cc2ncc(CCCl)cn2n1)N1CCCCCC1	none
C/C(=N/NC(=O)Cc1cccs1)c1cccc([N+](=O)[O-])c1	none (no result: CSN inh, ATG4B inh)
COc1cccc(/C=N/NC(=O)c2c(C)nc3ccc(Br)cn23)c1O	CSN inh 44.9 (no result: MBD2 DNA inh, UHRF1 binding, rCAG binder, LEDGF integ inh) | CSN deneddyl val inactive | MMP2 cntr CSN inactive | Thrombin counter inactive
O=[N+]([O-])c1ccc(S(=O)(=O)Nc2nc3ccccc3nc2Nc2ccccc2)cc1	none
Fc1ccc(C2=Nc3cccc4cccc(c34)N2)cc1	none
C=CCn1c(N)c(C(=O)NCC2CCCO2)c2nc3ccccc3nc21 (stereo unspecified)	CSN inh 36 | CSN deneddyl val 101 | MMP2 cntr CSN inactive | Thrombin counter inactive
CCN1/C(=C/c2ccc3cccc(C)c3[n+]2CC)Sc2ccccc21	CSN inh 54 | CSN deneddyl val inactive | MMP2 cntr CSN inactive | Thrombin counter inactive
COc1ccccc1-c1cnc(C(O)c2ccccc2)[nH]1 (stereo unspecified)	none (no result: ATG4B inh)
O=[N+]([O-])c1ccccc1S(=O)(=O)N1CCC(c2cn3ccccc3n2)CC1	none (no result: CSN inh, ATG4B inh)
Cc1cc2c(SCC(=O)Nc3cccc(O)c3)ncnc2s1	CSN inh 36, rCAG binder 54 | CSN deneddyl val 85 | MMP2 cntr CSN inactive | Thrombin counter inactive
CCc1ccc(CN2CCN(c3ncccn3)CC2)cc1	none
CC1(C(=O)NS(=O)(=O)c2cccs2)CCN1C(=O)C1(c2ccc(Cl)cc2)CC1 (stereo unspecified)	none (no result: ATG4B inh)
N#Cc1c(N2CCCC(O)C2)nc(N)c2c(N)nc3c(c12)CC(=O)N3C12CC3CC(CC(C3)C1)C2 (stereo unspecified)	CSN inh 52.3 | CSN deneddyl val 93.5 | MMP2 cntr CSN inactive | Thrombin counter inactive
c1ccc(C2CCC3(CC2)CCC3NCc2cccs2)cc1 (stereo unspecified)	none (no result: CSN inh, rCAG binder, ATG4B inh)
CCCc1ccc(O)c(N=Cc2cc(Br)cc(OCC)c2O)c1	CSN inh 38 | CSN deneddyl val 89 | MMP2 cntr CSN inactive | Thrombin counter 46
Cc1nnn(-c2nonc2N)c1C(=O)N/N=C/c1ccccc1O	CSN inh 44 | CSN deneddyl val inactive | MMP2 cntr CSN 23 | Thrombin counter inactive
C=CCN1C=CC(=CC=C(C#N)C#N)C=C1	CSN inh 91 | CSN deneddyl val 98 | MMP2 cntr CSN inactive | Thrombin counter 79
Cc1ccc(S(=O)(=O)N2[C@@H](c3ccc(F)cc3)C(C(=O)O)=CC[C@H]2c2cccc(C)c2)cc1	none
CS(=O)(=O)N1C[C@]2(c3ccccc3)CC1Cc1ccccc12	none (no result: CSN inh, rCAG binder, ATG4B inh)
Cc1ccc(-c2csc(NC(=O)c3ccc(Br)cc3)c2C(=O)O)cc1	none
Nc1cccc2c1C(=O)N(C(=O)/C=C/c1cccc(Br)c1)C2=O	CSN inh 41 | CSN deneddyl val 68 | MMP2 cntr CSN inactive | Thrombin counter 46
COc1ccccc1NC(=O)Nc1nc(CC(=O)NC2CCCC2)cs1	none
O=C(Cc1ccccc1)NC1CCCCN(Cc2ccc(Cl)cc2)C1=O (stereo unspecified)	none (no result: CSN inh, ATG4B inh)
